ChEMBL document CHEMBL3097989, “Antimicrobial activity of de novo designed cationic peptides against multi-resistant clinical isolates” (Eur J Med Chem, 2014)
Where a SMILES comes first, the peptide text is derived from it.

What was measured:
Klebsiella pneumoniae [1] = assay: Antibacterial activity against Klebsiella pneumoniae M9140 clinical isolate expressing blaCIT gene by microdilution test; type: functional
How it was run: (§1)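 MIC by standard broth microdilution following CLSI recommendations, in Mueller Hinton broth supplemented with Ca²⁺ (20-25mg/L) and Mg²⁺ (10-12.5mg/L); peptides tested against a panel of multi-resistant clinical isolates plus ATCC reference strains.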

Acinetobacter sp. [2] = assay: Antibacterial activity against Acinetobacter sp. M9013 clinical isolate expressing blaOXA-51 and blaIMP gene by microdilution test; type: functional; how it was run: as §1
Acinetobacter sp. [3] = assay: Antibacterial activity against Acinetobacter sp. M5949 clinical isolate expressing blaOXA-23 and blaOXA-GVI gene by microdilution test; type: functional; how it was run: as §1
Acinetobacter sp. [4] = assay: Antibacterial activity against Acinetobacter sp. M5179 clinical isolate expressing blaOXA-51 gene by microdilution test; type: functional; how it was run: as §1
Acinetobacter sp. [5] = assay: Antibacterial activity against Acinetobacter sp. M13523 clinical isolate expressing blaOXA-51 gene by microdilution test; type: functional; how it was run: as §1
Pseudomonas aeruginosa [6] = assay: Antibacterial activity against Pseudomonas aeruginosa M7712 clinical isolate expressing blaSPM gene by microdilution test; type: functional
How it was run: (§2)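 MIC by standard broth microdilution following CLSI recommendations, in Mueller Hinton broth supplemented with Ca²⁺ (20-25 mg/L) and Mg²⁺ (10-12.5 mg/L); ATCC reference strains included in the panel.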

Pseudomonas aeruginosa [7] = assay: Antibacterial activity against Pseudomonas aeruginosa M5200 clinical isolate expressing blaVIM and blaGES-1 gene by microdilution test; type: functional; how it was run: as §2
Pseudomonas aeruginosa [8] = assay: Antibacterial activity against Pseudomonas aeruginosa M7907 clinical isolate expressing blaPER gene by microdilution test; type: functional; how it was run: as §2
Pseudomonas aeruginosa [9] = assay: Antibacterial activity against Pseudomonas aeruginosa M5470 by microdilution test; type: functional; how it was run: as §2
Pseudomonas aeruginosa [10] = assay: Antibacterial activity against Pseudomonas aeruginosa PCOS12 by microdilution test; type: functional; how it was run: as §2
[11] = Toxicity in human RBC assessed as hemolytic activity relative to control; type: cell-based, Erythrocyte; settings: red blood cells (RBC), read-out: Activity
How it was run: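 Heparinized human whole blood diluted 3x in PBS and centrifuged 10 min at 1500 rpm, repeated three times. Cells resuspended to 10% (v/v), then diluted to about 0.5% (v/v). Peptides added at various concentrations for 30 min at 37 °C. Supernatant absorbance read at 550 nm. Lysis calculated against buffer (0%) and water (100%). Readings taken in triplicate and averaged.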

Enterococcus faecium [12] = assay: Antibacterial activity against Enterococcus faecium M2664 clinical isolate expressing vanA gene by microdilution test; type: functional; how it was run: as §1
Enterococcus faecium [13] = assay: Antibacterial activity against Enterococcus faecium M2619 clinical isolate expressing vanB gene by microdilution test; type: functional; how it was run: as §1
Enterococcus faecalis = assay: Antibacterial activity against Enterococcus faecalis ATCC 29212 by microdilution test; type: functional; how it was run: as §1
Staphylococcus hominis = assay: Antibacterial activity against Staphylococcus hominis M2967 clinical isolate expressing mecA gene by microdilution test; type: functional; how it was run: as §2
[14] = system: Staphylococcus saprophyticus; assay: Antibacterial activity against Staphylococcus saprophyticus M2981 clinical isolate expressing mecA gene by microdilution test; type: functional; how it was run: as §2
[15] = system: Staphylococcus epidermidis; assay: Antibacterial activity against Staphylococcus epidermidis M2921 clinical isolate expressing mecA gene by microdilution test; type: functional; how it was run: as §2
[16] = system: Staphylococcus epidermidis; assay: Antibacterial activity against Staphylococcus epidermidis M2919 clinical isolate expressing mecA gene by microdilution test; type: functional; how it was run: as §2
Staphylococcus aureus [17] = assay: Antibacterial activity against Staphylococcus aureus M6784 clinical isolate expressing mecA gene by microdilution test; type: functional; how it was run: as §2
Staphylococcus aureus [18] = assay: Antibacterial activity against Staphylococcus aureus P239 clinical isolate expressing ermC gene by microdilution test; type: functional; how it was run: as §2
Staphylococcus aureus [19] = assay: Antibacterial activity against Staphylococcus aureus M6276 clinical isolate expressing ermA and lnuA gene by microdilution test; type: functional; how it was run: as §2
Staphylococcus aureus [20] = assay: Antibacterial activity against Staphylococcus aureus P28 clinical isolate expressing ermA gene by microdilution test; type: functional; how it was run: as §2
Staphylococcus aureus [21] = assay: Antibacterial activity against Staphylococcus aureus ATCC 29213 by microdilution test; type: functional; how it was run: as §2
Escherichia coli [22] = assay: Antibacterial activity against Escherichia coli PLCA1 clinical isolate expressing blaCTX-M-2 and blaTEM-1 gene by microdilution test; type: functional; how it was run: as §1
Escherichia coli [23] = assay: Antibacterial activity against Escherichia coli PABC11 clinical isolate expressing blaCTX-M-2 gene by microdilution test; type: functional; how it was run: as §1
Escherichia coli [24] = assay: Antibacterial activity against Escherichia coli PCOS15 clinical isolate expressing blaPER-2 and blaTEM-1 gene by microdilution test; type: functional; how it was run: as §1
Escherichia coli [25] = assay: Antibacterial activity against Escherichia coli M9884 by microdilution test; type: functional; how it was run: as §1
Escherichia coli [26] = assay: Antibacterial activity against Escherichia coli ATCC 25922 by microdilution test; type: functional; how it was run: as §1
Klebsiella pneumoniae [27] = assay: Antibacterial activity against Klebsiella pneumoniae M9885 clinical isolate expressing blaKPC-2 gene by microdilution test; type: functional; how it was run: as §1
Klebsiella pneumoniae [28] = assay: Antibacterial activity against Klebsiella pneumoniae M13540 clinical isolate expressing blaKPC-2 gene by microdilution test; type: functional; how it was run: as §1
Klebsiella pneumoniae [29] = assay: Antibacterial activity against Klebsiella pneumoniae M7647 clinical isolate expressing blaVIM, blaCTX-M-2, blaTEM-1 and blaSHV-1 gene by microdilution test; type: functional; how it was run: as §1

Compound: H-GLLKKWLKKWKEFKRIVGY-NH2
- MIC90 (Klebsiella pneumoniae [1]): 32 µg/mL
- MIC90 (Acinetobacter sp. [2]): 8 µg/mL
- MIC90 (Acinetobacter sp. [3]): 16 µg/mL
- MIC90 (Acinetobacter sp. [4]): 32 µg/mL
- MIC90 (Acinetobacter sp. [5]): 4 µg/mL
- MIC90 (Pseudomonas aeruginosa [6]): 64 µg/mL
- MIC90 (Pseudomonas aeruginosa [7]): 64 µg/mL
- MIC90 (Pseudomonas aeruginosa [8]): 64 µg/mL
- MIC90 (Pseudomonas aeruginosa [9]): 64 µg/mL
- MIC90 (Pseudomonas aeruginosa [10]): 64 µg/mL
- hemolysis [11]: 39.8%
- MIC90 (Enterococcus faecium [12]): 8 µg/mL
- MIC90 (Enterococcus faecium [13]): 16 µg/mL
- MIC90 (Enterococcus faecalis): 128 µg/mL
- MIC90 (Staphylococcus hominis): 8 µg/mL
- MIC90 [14]: 8 µg/mL
- MIC90 [15]: 8 µg/mL
- MIC90 [16]: 16 µg/mL
- MIC90 (Staphylococcus aureus [17]): 32 µg/mL
- MIC90 (Staphylococcus aureus [18]): 64 µg/mL
- MIC90 (Staphylococcus aureus [19]): 128 µg/mL
- MIC90 (Staphylococcus aureus [20]): 64 µg/mL
- MIC90 (Staphylococcus aureus [21]): 64 µg/mL
- MIC90 (Escherichia coli [22]): 64 µg/mL
- MIC90 (Escherichia coli [23]): 32 µg/mL
- MIC90 (Escherichia coli [24]): 64 µg/mL
- MIC90 (Escherichia coli [25]): 32 µg/mL
- MIC90 (Escherichia coli [26]): 32 µg/mL
- MIC90 (Klebsiella pneumoniae [27]): 64 µg/mL
- MIC90 (Klebsiella pneumoniae [28]): 16 µg/mL
- MIC90 (Klebsiella pneumoniae [29]): 32 µg/mL

Compound: H-WPKWWKWKRRWGRKKAKKRRG-NH2
- MIC90 (Klebsiella pneumoniae [1]): 1020 µg/mL
- MIC90 (Acinetobacter sp. [2]): 32 µg/mL
- MIC90 (Acinetobacter sp. [3]): 256 µg/mL
- MIC90 (Acinetobacter sp. [4]): 64 µg/mL
- MIC90 (Acinetobacter sp. [5]): 64 µg/mL
- MIC90 (Pseudomonas aeruginosa [6]): 64 µg/mL
- MIC90 (Pseudomonas aeruginosa [7]): 64 µg/mL
- MIC90 (Pseudomonas aeruginosa [8]): 128 µg/mL
- MIC90 (Pseudomonas aeruginosa [9]): 128 µg/mL
- MIC90 (Pseudomonas aeruginosa [10]): 64 µg/mL
- hemolysis [11]: 3.4%
- MIC90 (Enterococcus faecium [12]): 16 µg/mL
- MIC90 (Enterococcus faecium [13]): 32 µg/mL
- MIC90 (Enterococcus faecalis): 64 µg/mL
- MIC90 (Staphylococcus hominis): 8 µg/mL
- MIC90 [14]: 16 µg/mL
- MIC90 [15]: 8 µg/mL
- MIC90 [16]: 16 µg/mL
- MIC90 (Staphylococcus aureus [17]): 32 µg/mL
- MIC90 (Staphylococcus aureus [18]): 32 µg/mL
- MIC90 (Staphylococcus aureus [19]): 16 µg/mL
- MIC90 (Staphylococcus aureus [20]): 32 µg/mL
- MIC90 (Staphylococcus aureus [21]): 32 µg/mL
- MIC90 (Escherichia coli [22]): 128 µg/mL
- MIC90 (Escherichia coli [23]): 128 µg/mL
- MIC90 (Escherichia coli [24]): 128 µg/mL
- MIC90 (Escherichia coli [25]): 128 µg/mL
- MIC90 (Escherichia coli [26]): 128 µg/mL
- MIC90 (Klebsiella pneumoniae [27]): > 1020 µg/mL
- MIC90 (Klebsiella pneumoniae [28]): > 1020 µg/mL
- MIC90 (Klebsiella pneumoniae [29]): > 1020 µg/mL

Compound: H-RIVQRIKKWLLKWKKLGY-NH2
- MIC90 (Klebsiella pneumoniae [1]): 32 µg/mL
- MIC90 (Acinetobacter sp. [2]): 32 µg/mL
- MIC90 (Acinetobacter sp. [3]): 256 µg/mL
- MIC90 (Acinetobacter sp. [4]): 64 µg/mL
- MIC90 (Acinetobacter sp. [5]): 64 µg/mL
- MIC90 (Pseudomonas aeruginosa [6]): 64 µg/mL
- MIC90 (Pseudomonas aeruginosa [7]): 64 µg/mL
- MIC90 (Pseudomonas aeruginosa [8]): 64 µg/mL
- MIC90 (Pseudomonas aeruginosa [9]): 64 µg/mL
- MIC90 (Pseudomonas aeruginosa [10]): 64 µg/mL
- hemolysis [11]: 9.5%
- MIC90 (Enterococcus faecium [12]): 8 µg/mL
- MIC90 (Enterococcus faecium [13]): 16 µg/mL
- MIC90 (Enterococcus faecalis): 128 µg/mL
- MIC90 (Staphylococcus hominis): 8 µg/mL
- MIC90 [14]: 8 µg/mL
- MIC90 [15]: 8 µg/mL
- MIC90 [16]: 8 µg/mL
- MIC90 (Staphylococcus aureus [17]): 32 µg/mL
- MIC90 (Staphylococcus aureus [18]): 64 µg/mL
- MIC90 (Staphylococcus aureus [19]): 64 µg/mL
- MIC90 (Staphylococcus aureus [20]): 64 µg/mL
- MIC90 (Staphylococcus aureus [21]): 32 µg/mL
- MIC90 (Escherichia coli [22]): 64 µg/mL
- MIC90 (Escherichia coli [23]): 32 µg/mL
- MIC90 (Escherichia coli [24]): 64 µg/mL
- MIC90 (Escherichia coli [25]): 32 µg/mL
- MIC90 (Escherichia coli [26]): 32 µg/mL
- MIC90 (Klebsiella pneumoniae [27]): 32 µg/mL
- MIC90 (Klebsiella pneumoniae [28]): 64 µg/mL
- MIC90 (Klebsiella pneumoniae [29]): 32 µg/mL

Compound: CC[C@H](C)[C@H](N)C(=O)N[C@@H](CC(C)C)C(=O)N[C@@H](CCCNC(=N)N)C(=O)N[C@@H](Cc1c[nH]c2ccccc12)C(=O)N1CCC[C@H]1C(=O)N[C@@H](Cc1c[nH]c2ccccc12)C(=O)N[C@@H](Cc1c[nH]c2ccccc12)C(=O)N1CCC[C@H]1C(=O)N[C@@H](Cc1c[nH]c2ccccc12)C(=O)N[C@@H](CCCNC(=N)N)C(=O)N[C@@H](CCCNC(=N)N)C(=O)N[C@@H](CCCCN)C(N)=O.Cl.Cl.Cl.Cl.Cl [OMIGANAN PENTAHYDROCHLORIDE] (H-ILRWPWWPWRRK-NH2)
- MIC90 (Klebsiella pneumoniae [1]): 64 µg/mL
- MIC90 (Acinetobacter sp. [2]): 32 µg/mL
- MIC90 (Acinetobacter sp. [3]): 32 µg/mL
- MIC90 (Acinetobacter sp. [4]): 32 µg/mL
- MIC90 (Acinetobacter sp. [5]): 32 µg/mL
- MIC90 (Pseudomonas aeruginosa [6]): 512 µg/mL
- MIC90 (Pseudomonas aeruginosa [7]): 512 µg/mL
- MIC90 (Pseudomonas aeruginosa [8]): 128 µg/mL
- MIC90 (Pseudomonas aeruginosa [9]): 512 µg/mL
- MIC90 (Pseudomonas aeruginosa [10]): 512 µg/mL
- hemolysis [11]: 10%
- MIC90 (Enterococcus faecium [12]): 8 µg/mL
- MIC90 (Enterococcus faecium [13]): 16 µg/mL
- MIC90 (Enterococcus faecalis): 128 µg/mL
- MIC90 (Staphylococcus hominis): 4 µg/mL
- MIC90 [14]: 8 µg/mL
- MIC90 [15]: 8 µg/mL
- MIC90 [16]: 8 µg/mL
- MIC90 (Staphylococcus aureus [17]): 32 µg/mL
- MIC90 (Staphylococcus aureus [18]): 32 µg/mL
- MIC90 (Staphylococcus aureus [19]): 32 µg/mL
- MIC90 (Staphylococcus aureus [20]): 32 µg/mL
- MIC90 (Staphylococcus aureus [21]): 32 µg/mL
- MIC90 (Escherichia coli [22]): 64 µg/mL
- MIC90 (Escherichia coli [23]): 64 µg/mL
- MIC90 (Escherichia coli [24]): 64 µg/mL
- MIC90 (Escherichia coli [25]): 64 µg/mL
- MIC90 (Escherichia coli [26]): 64 µg/mL
- MIC90 (Klebsiella pneumoniae [27]): 256 µg/mL
- MIC90 (Klebsiella pneumoniae [28]): 256 µg/mL
- MIC90 (Klebsiella pneumoniae [29]): 1020 µg/mL
